Measurements published in ChEMBL document CHEMBL2311535, “Development of second-generation indole-based dynamin GTPase inhibitors” (J Med Chem, 2013).

What was measured:
[1] = Inhibition of sheep dyn1 after 30 mins by malachite green GTPase assay in presence of GTP; parameters: species or system Ovis aries
Summary of the method: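 Compound (≤3% DMSO) was present for 30 min at 37 °C, shaking. The reaction was stopped with EDTA, Pi read by malachite green at 650 nm against a phosphate standard.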

Dynamin-2 = biological target: T1, Dynamin-2 (Rattus norvegicus, UniProt P39052); test: Inhibition of rat full length His6-tagged dyn2 using phosphatidylserine as substrate after 90 mins by malachite green GTPase assay in presence of GTP
T1 sequence (P39052 whole entry): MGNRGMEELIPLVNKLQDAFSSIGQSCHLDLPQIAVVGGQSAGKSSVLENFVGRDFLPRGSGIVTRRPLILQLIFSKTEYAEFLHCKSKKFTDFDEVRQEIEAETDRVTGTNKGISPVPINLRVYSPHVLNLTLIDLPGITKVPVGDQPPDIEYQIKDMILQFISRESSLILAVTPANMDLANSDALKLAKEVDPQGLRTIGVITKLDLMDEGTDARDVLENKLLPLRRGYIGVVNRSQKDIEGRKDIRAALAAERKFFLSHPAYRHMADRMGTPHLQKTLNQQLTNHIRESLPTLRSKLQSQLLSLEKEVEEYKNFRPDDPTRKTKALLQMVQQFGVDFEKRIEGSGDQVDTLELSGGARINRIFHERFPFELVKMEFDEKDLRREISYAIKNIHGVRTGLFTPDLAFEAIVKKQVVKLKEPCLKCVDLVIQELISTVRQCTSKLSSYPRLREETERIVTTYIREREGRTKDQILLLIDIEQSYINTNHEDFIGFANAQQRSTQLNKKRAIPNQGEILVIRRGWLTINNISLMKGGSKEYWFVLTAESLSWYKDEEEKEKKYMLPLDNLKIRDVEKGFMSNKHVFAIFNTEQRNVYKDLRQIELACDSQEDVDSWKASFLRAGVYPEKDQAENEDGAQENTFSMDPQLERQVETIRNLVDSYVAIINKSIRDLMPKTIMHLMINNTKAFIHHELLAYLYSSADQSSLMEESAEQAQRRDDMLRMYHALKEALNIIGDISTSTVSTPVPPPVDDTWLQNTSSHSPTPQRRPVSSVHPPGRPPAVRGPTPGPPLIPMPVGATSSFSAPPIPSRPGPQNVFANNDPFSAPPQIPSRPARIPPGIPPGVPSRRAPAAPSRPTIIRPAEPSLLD
Summary of the method: (§1)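 Normalized conditions: 50 nM sheep brain dynI or recombinant His6 full-length rat dynII (Sf21-expressed) was preincubated with 10 μg/mL PS for 15 min at RT. Reactions then ran in Tris/NaCl/Mg²⁺/Tween buffer pH 7.4 with leupeptin, AEBSF, 300 μM GTP and compound at 37 °C, 800 rpm: 10 min for dynI, 90 min for dynII. They were stopped with EDTA, and Pi was read by malachite green. Selectivity is the ratio of the two IC50s.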

[2] = Selectivity ratio of IC50 for sheep dyn1 receptor to IC50 for rat dyn2 receptor; summary of the method: as §1
[3] = Inhibition of sheep full length dyn1 using phosphatidylserine as substrate after 10 mins by malachite green GTPase assay in presence of GTP; parameters: species or system Ovis aries; summary of the method: as §1
HeLa = test: Cytotoxicity against human HeLa cells at 30 uM after 8 hrs by trypan blue exclusion assay; format: cell-based
Summary of the method: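 HeLa cells were treated with compound or vehicle (0.5% DMSO) for 8 h. Floating and adherent cells were pooled. Viability and membrane integrity were scored by Trypan Blue exclusion on an automated viability analyzer. Cytotoxicity (%) was normalized to drug/media background.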

Row | SMILES | IC50 ([1]; read-out: IC50) [µM] | IC50 (Dynamin-2) [µM] | other results
1 | CCCCCCCCNC(=O)/C(C#N)=C/c1cn(CC(O)CN2CCOCC2)c2ccccc12 (centres undefined) | 18 | – | –
2 | CCCCCCCCNC(=O)/C(C#N)=C/c1cn(CC(=O)Nc2ccc3c(c2)OCO3)c2ccccc12 | – | – | IC50 [1]: Not Active
3 | CCCCCCCCCCNCc1cn(CCCN(C)C)c2ccccc12 | – | 7.5 | –

More lines, main results first:

Row | IC50 ([1]; read-out: IC50) [µM] | IC50 (Dynamin-2) [µM] | SMILES | other results
4 | 2.3 | – | CCCCCCCCNCc1cn(CCCN(C)C)c2ccccc12 | –
5 | 1.3 | 16 | CCCCCCCCNC(=O)/C(C#N)=C/c1cn(CCCN(C)C)c2ccccc12 | Ratio IC50 [2]: 2.3; IC50 [3]: 6.9 µM; Activity (HeLa): 80%
